Reference: PMC11078286 (Therapeutic Drug Monitoring, 2024)

Columns and labels:
Freeze–thaw stability [1] = type: in vitro ADME, human; details: DBS, 3 F/T cycles, n = 6
Method in brief: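 QC samples were kept 8 hours at RT, then put through 3 freeze–thaw cycles: thaw 2 hours at RT, refreeze at −80°C for at least 12 hours. Plasma (20 µL) with I.S. was protein-precipitated with water/ACN and centrifuged 15,000g for 10 min. A DBS spot was extracted in ACN with I.S. and centrifuged 15,000g for 5 min. Six replicates were run on UHPLC-MS/MS, with relative error versus nominal.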

Autosampler [2] = type: in vitro ADME, human; details: plasma, n = 6
Freeze–thaw stability [3] = type: in vitro ADME, human; details: plasma, 3 F/T cycles, n = 6
Long-term stability [4] = type: in vitro ADME, human; details: DBS, Long-term (−80 degrees) for 30 d, n = 6
CYP3A4 = details: preclinical data; cited from earlier work
[5] = ref Rood et al, 30; cited from earlier work
Autosampler [6] = type: in vitro ADME, human; details: DBS, n = 6
Method in brief: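 DBS QC samples were made by filling hemaPEN capillaries from a blood drop onto precut disks and drying 1 hour at RT. Each spot (2.74 μL) was extracted in 350 µL ACN plus I.S. (30 ng/mL), vortexed, centrifuged at 15,000g, then shaken 1 hour at RT. Processed extracts were held in the autosampler at 4°C for 24 hours. Six replicates were read by UHPLC-MS/MS in positive MRM mode, with relative error taken against nominal.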

[7] = Bland–Altman comparison of plasma and hemaPEN DBS concentrations; type: in vivo, human; details: 15 patients with NSCLC
Method in brief: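 Paired trough samples came from each patient: a finger-prick hemaPEN DBS, and venous EDTA blood drawn within 10 min that was spun at 2000g for 10 min, with plasma stored at −80°C. Both matrices were quantified by UHPLC-MS/MS, with AZ7550 calibrated using the labelled [¹³C²H₃] standard. Plasma and DBS values were compared by Bland–Altman analysis, with limits of agreement at ±1.96 SD of the mean difference.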

EGFR/T790M = details: cited from earlier work
Long-term stability [8] = type: in vitro ADME, human; details: plasma, Long-term (−80 degrees) for 30 d, n = 6
Method in brief: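 QC samples were stored at −80°C for 30 days before analysis. Plasma (20 µL) with I.S. (30 ng/mL) was precipitated with 150 µL water and 650 µL ACN, vortexed 5 min and centrifuged at 15,000g for 10 min. A hemaPEN DBS spot was extracted in 350 µL ACN with I.S. and centrifuged at 15,000g for 5 min. There were six replicates, 1 µL was injected for UHPLC-MS/MS MRM, and relative error was calculated versus nominal.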

- Mean (measured concentration, stability) (Freeze–thaw stability [1]; nominal 1 ng/mL (LLOQ)): 1.06
- RE (stability) (Freeze–thaw stability [1]; nominal 1 ng/mL (LLOQ)): 8.95%
- Mean (measured concentration, stability) (Freeze–thaw stability [1]; nominal 3 ng/mL (LQC)): 3.01
- RE (stability) (Freeze–thaw stability [1]; nominal 3 ng/mL (LQC)): −0.43%
- Mean (measured concentration, stability) (Freeze–thaw stability [1]; nominal 30 ng/mL (MQC)): 29.34
- RE (stability) (Freeze–thaw stability [1]; nominal 30 ng/mL (MQC)): −2.24%
- Mean (measured concentration, stability) (Freeze–thaw stability [1]; nominal 270 ng/mL (HQC)): 271.92
- RE (stability) (Freeze–thaw stability [1]; nominal 270 ng/mL (HQC)): 0.24%
- Mean (measured concentration, stability) (Autosampler [2]; nominal 1 ng/mL (LLOQ)): 1.04
- RE (stability) (Autosampler [2]; nominal 1 ng/mL (LLOQ)): 7.21%
- Mean (measured concentration, stability) (Autosampler [2]; nominal 3 ng/mL (LQC)): 2.96
- RE (stability) (Autosampler [2]; nominal 3 ng/mL (LQC)): −1.01%
- Mean (measured concentration, stability) (Autosampler [2]; nominal 30 ng/mL (MQC)): 29.32
- RE (stability) (Autosampler [2]; nominal 30 ng/mL (MQC)): −2.3%
- Mean (measured concentration, stability) (Autosampler [2]; nominal 270 ng/mL (HQC)): 279.56
- RE (stability) (Autosampler [2]; nominal 270 ng/mL (HQC)): 0.58%
- Mean (measured concentration, stability) (Freeze–thaw stability [3]; nominal 1 ng/mL (LLOQ)): 1.14
- RE (stability) (Freeze–thaw stability [3]; nominal 1 ng/mL (LLOQ)): 10.47%
- Mean (measured concentration, stability) (Freeze–thaw stability [3]; nominal 3 ng/mL (LQC)): 3.02
- RE (stability) (Freeze–thaw stability [3]; nominal 3 ng/mL (LQC)): 0.07%
- Mean (measured concentration, stability) (Freeze–thaw stability [3]; nominal 30 ng/mL (MQC)): 28.84
- RE (stability) (Freeze–thaw stability [3]; nominal 30 ng/mL (MQC)): −3.85%
- Mean (measured concentration, stability) (Freeze–thaw stability [3]; nominal 270 ng/mL (HQC)): 269.25
- RE (stability) (Freeze–thaw stability [3]; nominal 270 ng/mL (HQC)): −0.27%
- Mean (measured concentration, stability) (Long-term stability [4]; nominal 1 ng/mL (LLOQ)): 1.1
- RE (stability) (Long-term stability [4]; nominal 1 ng/mL (LLOQ)): 10.68%
- Mean (measured concentration, stability) (Long-term stability [4]; nominal 3 ng/mL (LQC)): 2.91
- RE (stability) (Long-term stability [4]; nominal 3 ng/mL (LQC)): 0.14%
- Mean (measured concentration, stability) (Long-term stability [4]; nominal 30 ng/mL (MQC)): 30.08
- RE (stability) (Long-term stability [4]; nominal 30 ng/mL (MQC)): −2.18%
- Mean (measured concentration, stability) (Long-term stability [4]; nominal 270 ng/mL (HQC)): 269.97
- RE (stability) (Long-term stability [4]; nominal 270 ng/mL (HQC)): 0.71%
- Mean (measured concentration, stability) (Autosampler [6]; nominal 1 ng/mL (LLOQ)): 1.07
- RE (stability) (Autosampler [6]; nominal 1 ng/mL (LLOQ)): 7.15%
- Mean (measured concentration, stability) (Autosampler [6]; nominal 3 ng/mL (LQC)): 2.96
- RE (stability) (Autosampler [6]; nominal 3 ng/mL (LQC)): −1.11%
- Mean (measured concentration, stability) (Autosampler [6]; nominal 30 ng/mL (MQC)): 29.31
- RE (stability) (Autosampler [6]; nominal 30 ng/mL (MQC)): −2.7%
- Mean (measured concentration, stability) (Autosampler [6]; nominal 270 ng/mL (HQC)): 271.88
- RE (stability) (Autosampler [6]; nominal 270 ng/mL (HQC)): 0.69%
- Mean concentration difference between plasma and hemaPEN DBS (Bland–Altman) [7]: 0.4%
- Mean (measured concentration, stability) (Long-term stability [8]; nominal 1 ng/mL (LLOQ)): 1.15
- RE (stability) (Long-term stability [8]; nominal 1 ng/mL (LLOQ)): 15.47%
- Mean (measured concentration, stability) (Long-term stability [8]; nominal 3 ng/mL (LQC)): 2.91
- RE (stability) (Long-term stability [8]; nominal 3 ng/mL (LQC)): −2.7%
- Mean (measured concentration, stability) (Long-term stability [8]; nominal 30 ng/mL (MQC)): 29.39
- RE (stability) (Long-term stability [8]; nominal 30 ng/mL (MQC)): −2.02%
- Mean (measured concentration, stability) (Long-term stability [8]; nominal 270 ng/mL (HQC)): 270.31
- RE (stability) (Long-term stability [8]; nominal 270 ng/mL (HQC)): 0.11%
SMILES: C=CC(=O)Nc1cc(Nc2nccc(-c3cn(C)c4ccccc34)n2)c(OC)cc1N(C)CCN(C)C [Osimertinib]
- Metabolizing enzyme (CYP3A4): principally metabolized by cytochrome P450 (CYP3A4)
- Degradation at RT [5]: rapid degradation
- Greater potency toward mutated EGFR/T790M than wild-type EGFR (EGFR/T790M): 200 ×
